The IC50 is the concentration needed to halve the response being measured. High values mean weaker potency in that assay, low ones greater potency in that assay.

SMILES strings stand for the structures.

The target of the assay is T1, Gonadotropin-releasing hormone receptor (Homo sapiens, UniProt P30968).
T1 sequence (P30968 whole entry): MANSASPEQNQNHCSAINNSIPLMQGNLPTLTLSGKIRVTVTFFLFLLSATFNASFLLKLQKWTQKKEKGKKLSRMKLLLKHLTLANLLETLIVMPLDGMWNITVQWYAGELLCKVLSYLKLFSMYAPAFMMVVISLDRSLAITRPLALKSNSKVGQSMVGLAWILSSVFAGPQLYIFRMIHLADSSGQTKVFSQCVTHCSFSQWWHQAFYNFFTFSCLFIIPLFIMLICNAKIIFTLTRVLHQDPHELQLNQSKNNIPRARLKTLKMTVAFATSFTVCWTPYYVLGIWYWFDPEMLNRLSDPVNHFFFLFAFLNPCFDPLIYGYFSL
The experiment in a line: In vitro inhibition of specific [125I]leuprorelin binding to the cloned human LHRH receptor expressed in chinese hamster ovary cells. It is filed as cell-based, CHO. The method, boiled down: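 Membranes from CHO cells expressing the receptor (0.2 mg/mL) incubated with [125I][Tyr5]leuprorelin (0.12–0.15 nM) and varied test compound, 60 min at 25 °C, Tris 25 mM/EDTA/0.1% BSA/protease inhibitors buffer, pH 7.5. Stopped with ice-cold buffer, filtered on PEI-coated glass fibre, radioactivity counted. Nonspecific binding with […] unlabeled leuprorelin; IC50 from pseudo-Hill fit.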
On to `CCNC(=O)Nc1ccc(-c2nc3n(Cc4c(F)cccc4F)cc(C(=O)OC(C)C)c(=O)n3c2CN(C)Cc2ccccc2)cc1`, for which the IC50 is 0.3 nM.

For `CCOC(=O)c1cn(Cc2c(F)cccc2F)c2nc(-c3ccc(NC(=O)c4ccccc4)cc3)c(CN(C)Cc3ccccc3)n2c1=O`, the 50% inhibitory concentration (IC50) worked out at 20 nM.

The compound `CCOC(=O)c1cn(Cc2c(F)cccc2F)c2nc(-c3ccc(NC(=O)NOC)cc3)c(CN(C)Cc3ccccc3)n2c1=O` had a 50% inhibitory concentration (IC50) of 0.7 nM.

In turn, `CCOC(=O)c1cn(Cc2c(F)cccc2F)c2nc(-c3ccc(NC(=O)c4ccsc4)cc3)c(CN(C)Cc3ccccc3)n2c1=O` showed an IC50 of 7 nM.

For `CCOC(=O)c1cn(Cc2c(F)cccc2F)c2nc(-c3ccc(NC(=O)C(C)C)cc3)c(CN(C)Cc3ccccc3)n2c1=O`, the IC50 is 30 nM.

On to `CCOC(=O)c1cn(Cc2c(F)cccc2F)c2nc(-c3ccc(NC(=O)CC)cc3)c(CN(C)Cc3ccccc3)n2c1=O`, for which the IC50 amounted to 10 nM.

For `CCOC(=O)c1cn(Cc2c(F)cccc2F)c2nc(-c3ccc(NC(=O)C4CC4)cc3)c(CN(C)Cc3ccccc3)n2c1=O`, the IC50 worked out at 5 nM.

`CONC(=O)Nc1ccc(-c2nc3n(Cc4c(F)cccc4F)cc(C(=O)OC(C)C)c(=O)n3c2CN(C)Cc2ccccc2)cc1`: the IC50 worked out at 0.4 nM.

`C=CC(=O)Nc1ccc(-c2nc3n(Cc4c(F)cccc4F)cc(C(=O)OCC)c(=O)n3c2CN(C)Cc2ccccc2)cc1` yielded a concentration for half-maximal inhibition (IC50) of 3 nM.

For the compound `CCOC(=O)c1cn(Cc2c(F)cccc2F)c2nc(-c3ccc(NC(=O)c4ccoc4)cc3)c(CN(C)Cc3ccccc3)n2c1=O`, the IC50 was 3 nM.

Values taken from ChEMBL document CHEMBL1134852, “A new class of potent nonpeptide luteinizing hormone-releasing hormone (LHRH) antagonists: design and synthesis of 2-phenylimidazo[1,2-a]pyrimidin-5-ones” (Bioorg Med Chem Lett, 2002).
